Results published in ChEMBL document CHEMBL3856258, “Phosphonate-based irreversible inhibitors of human γ-glutamyl transpeptidase (GGT). GGsTop is a non-toxic and highly selective inhibitor with critical electrostatic interaction with an active-site residue Lys562 for enhanced inhibitory activity” (Bioorg Med Chem, 2016).

Tests used:
[1] = Cytotoxicity against CHL cells assessed as structural aberrations at 1650 ug/ml after 24 hrs by Giemsa-staining-based microscopic analysis; type: toxicity, cell-based, Cricetulus griseus; conditions: chinese hamster
[2] = Cytotoxicity against CHL cells assessed as structural aberrations at 1650 ug/ml preincubated for 6 hrs followed by 18 hrs incubation in fresh medium in presence of S9 fraction by Giemsa-staining-based microscopic analysis; type: toxicity, cell-based, Cricetulus griseus; conditions: chinese hamster
[3] = tested on: Salmonella typhimurium; assay: Genotoxicity in Salmonella typhimurium TA1537 assessed as number of revertant colonies per plate at 1667 ug/plate after 20 mins in presence of S9 fraction by Ames test (reference value: 15); type: toxicity, organism-based; conditions: salmonella enterica subsp. enterica serovar typhimurium
[4] = organism: Rattus norvegicus; assay: Cytotoxicity against Wistar rat BSC assessed as reduction in cell viability up to 1 mM after 24 hrs by neutral red method; type: toxicity
[5] = Cytotoxicity against CHL cells assessed as growth rate at 84.5 ug/ml preincubated for 6 hrs followed by 18 hrs incubation in fresh medium in presence of S9 fraction by MTT assay relative to control; type: toxicity, cell-based, Cricetulus griseus; conditions: chinese hamster, read-out: Activity
[6] = Cytotoxicity against CHL cells assessed as chromatid gap at 825 ug/ml after 24 hrs by Giemsa-staining-based microscopic analysis; type: toxicity, cell-based, Cricetulus griseus; conditions: chinese hamster
[7] = tested on: Escherichia coli; assay: Genotoxicity in Escherichia coli WP2uvrA assessed as number of revertant colonies per plate at 61.7 ug/plate after 20 mins in absence of S9 fraction by Ames test (reference value: 24); type: toxicity; conditions: s9, 20 min
[8] = tested on: Salmonella typhimurium; assay: Genotoxicity in Salmonella typhimurium TA98 assessed as number of revertant colonies per plate at 20.6 ug/plate after 20 mins in absence of S9 fraction by Ames test (reference value: 21); type: toxicity, organism-based; conditions: salmonella enterica subsp. enterica serovar typhimurium
[9] = tested on: Salmonella typhimurium; assay: Genotoxicity in Salmonella typhimurium TA98 assessed as number of revertant colonies per plate at 20.6 ug/plate after 20 mins in presence of S9 fraction by Ames test (reference value: 26); type: toxicity, organism-based; conditions: salmonella enterica subsp. enterica serovar typhimurium
[10] = tested on: Salmonella typhimurium; assay: Genotoxicity in Salmonella typhimurium TA1537 assessed as number of revertant colonies per plate at 5000 ug/plate after 20 mins in presence of S9 fraction by Ames test (reference value: 15); type: toxicity, organism-based; conditions: salmonella enterica subsp. enterica serovar typhimurium
[11] = Cytotoxicity against CHL cells assessed as growth rate at 211 ug/ml preincubated for 6 hrs followed by 18 hrs incubation in fresh medium in presence of S9 fraction by MTT assay relative to control; type: toxicity, cell-based, Cricetulus griseus; conditions: chinese hamster, read-out: Activity
[12] = tested on: Escherichia coli; assay: Genotoxicity in Escherichia coli WP2uvrA assessed as number of revertant colonies per plate at 61.7 ug/plate after 20 mins in presence of S9 fraction by Ames test (reference value: 26); type: toxicity; conditions: s9, 20 min
[13] = tested on: Salmonella typhimurium; assay: Genotoxicity in Salmonella typhimurium TA100 assessed as number of revertant colonies per plate at 61.7 ug/plate after 20 mins in presence of S9 fraction by Ames test (reference value: 142); type: toxicity, organism-based; conditions: salmonella enterica subsp. enterica serovar typhimurium
[14] = tested on: Escherichia coli; assay: Genotoxicity in Escherichia coli WP2uvrA assessed as number of revertant colonies per plate at 1667 ug/plate after 20 mins in absence of S9 fraction by Ames test (reference value: 24); type: toxicity; conditions: s9, 20 min
[15] = tested on: Salmonella typhimurium; assay: Genotoxicity in Salmonella typhimurium TA100 assessed as number of revertant colonies per plate at 20.6 ug/plate after 20 mins in absence of S9 fraction by Ames test (reference value: 123); type: toxicity, organism-based; conditions: salmonella enterica subsp. enterica serovar typhimurium
[16] = tested on: Salmonella typhimurium; assay: Genotoxicity in Salmonella typhimurium TA98 assessed as number of revertant colonies per plate at 5000 ug/plate after 20 mins in absence of S9 fraction by Ames test (reference value: 21); type: toxicity, organism-based; conditions: salmonella enterica subsp. enterica serovar typhimurium
[17] = tested on: Salmonella typhimurium; assay: Genotoxicity in Salmonella typhimurium TA100 assessed as number of revertant colonies per plate at 1667 ug/plate after 20 mins in presence of S9 fraction by Ames test (reference value: 142); type: toxicity, organism-based; conditions: salmonella enterica subsp. enterica serovar typhimurium
[18] = tested on: Salmonella typhimurium; assay: Genotoxicity in Salmonella typhimurium TA1535 assessed as number of revertant colonies per plate at 5000 ug/plate after 20 mins in absence of S9 fraction by Ames test (reference value: 15); type: toxicity, organism-based; conditions: salmonella enterica subsp. enterica serovar typhimurium
[19] = Cytotoxicity against CHL cells assessed as chromatid gap at 3300 ug/ml after 24 hrs by Giemsa-staining-based microscopic analysis; type: toxicity, cell-based, Cricetulus griseus; conditions: chinese hamster
[20] = Cytotoxicity against CHL cells assessed as growth rate at 2.16 ug/ml preincubated for 6 hrs followed by 18 hrs incubation in fresh medium in absence of S9 fraction by MTT assay relative to control; type: toxicity, cell-based, Cricetulus griseus; conditions: chinese hamster, read-out: Activity
[21] = Cytotoxicity against CHL cells assessed as growth rate at 2.16 ug/ml preincubated for 6 hrs followed by 18 hrs incubation in fresh medium in presence of S9 fraction by MTT assay relative to control; type: toxicity, cell-based, Cricetulus griseus; conditions: chinese hamster, read-out: Activity
[22] = Cytotoxicity against CHL cells assessed as structural aberrations at 3300 ug/ml after 24 hrs by Giemsa-staining-based microscopic analysis; type: toxicity, cell-based, Cricetulus griseus; conditions: chinese hamster
[23] = Cytotoxicity against CHL cells assessed as growth rate at 3300 ug/ml after 24 hrs in absence of S9 fraction by MTT assay relative to control; type: toxicity, cell-based, Cricetulus griseus; conditions: chinese hamster, read-out: Activity
[24] = Cytotoxicity against CHL cells assessed as growth rate at 13.5 ug/ml after 24 hrs in absence of S9 fraction by MTT assay relative to control; type: toxicity, cell-based, Cricetulus griseus; conditions: chinese hamster, read-out: Activity
[25] = Hydrolytic stability of compound in D2O at pH 1 to 2 by 31P NMR spectroscopy; type: physicochemical; conditions: buffer
[26] = Cytotoxicity against CHL cells assessed as growth rate at 211 ug/ml after 24 hrs in absence of S9 fraction by MTT assay relative to control; type: toxicity, cell-based, Cricetulus griseus; conditions: chinese hamster, read-out: Activity
[27] = tested on: Escherichia coli; assay: Genotoxicity in Escherichia coli WP2uvrA assessed as number of revertant colonies per plate at 185 ug/plate after 20 mins in absence of S9 fraction by Ames test (reference value: 24); type: toxicity; conditions: s9, 20 min
[28] = Cytotoxicity against CHL cells assessed as growth rate at 3300 ug/ml preincubated for 6 hrs followed by 18 hrs incubation in fresh medium in presence of S9 fraction by MTT assay relative to control; type: toxicity, cell-based, Cricetulus griseus; conditions: chinese hamster, read-out: Activity
[29] = tested on: Salmonella typhimurium; assay: Genotoxicity in Salmonella typhimurium TA1535 assessed as number of revertant colonies per plate at 1667 ug/plate after 20 mins in presence of S9 fraction by Ames test (reference value: 13); type: toxicity, organism-based; conditions: salmonella enterica subsp. enterica serovar typhimurium
[30] = tested on: Escherichia coli; assay: Genotoxicity in Escherichia coli WP2uvrA assessed as number of revertant colonies per plate at 1667 ug/plate after 20 mins in presence of S9 fraction by Ames test (reference value: 26); type: toxicity; conditions: s9, 20 min
[31] = tested on: Salmonella typhimurium; assay: Genotoxicity in Salmonella typhimurium TA1537 assessed as number of revertant colonies per plate at 5000 ug/plate after 20 mins in absence of S9 fraction by Ames test (reference value: 9); type: toxicity, organism-based; conditions: salmonella enterica subsp. enterica serovar typhimurium
[32] = organism: Homo sapiens; assay: Irreversible inhibition of human GGT using gamma-Glu-AMC as substrate assessed as association rate constant by […] analysis
Method in brief: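 The enzyme source was a commercial human GGT preparation carrying bovine serum albumin as stabilizer (GGT <1% of protein). Hydrolytic activity was followed with γ-Glu-AMC as substrate. Irreversible inactivation was expressed as kon, the second-order rate constant for the inhibitor–enzyme reaction.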

[33] = Cytotoxicity against CHL cells assessed as chromatid gap at 1650 ug/ml preincubated for 6 hrs followed by 18 hrs incubation in fresh medium in absence of S9 fraction by Giemsa-staining-based microscopic analysis; type: toxicity, cell-based, Cricetulus griseus; conditions: chinese hamster
[34] = Cytotoxicity against CHL cells assessed as number of cells with numerical aberrations at 3300 ug/ml after 24 hrs by Giemsa staining-based microscopic analysis relative to control; type: toxicity, cell-based, Cricetulus griseus; conditions: chinese hamster

Compound: COP(=O)(CCC(N)C(=O)O)Oc1cccc(CC(=O)O)c1 (centres undefined)
- Activity [1]: 1%
- Activity [2]: 1%
- Activity [3]: 18
- Activity [4]: Non-Toxic
- viability at 18 h, 84.5 ug/ml [5]: 100%
- Activity [6]: 0%
- Activity [7]: 26
- Activity [8]: 21
- Activity [9]: 29
- Activity [10]: 17
- viability at 18 h, 211 ug/ml [11]: 98.8%
- Activity [12]: 28
- Activity [13]: 133
- Activity [14]: 29
- Activity [15]: 120
- Activity [16]: 24
- Activity [17]: 131
- Activity [18]: 13
- Activity [19]: 0%
- viability at 18 h, 2.16 ug/ml [20]: 103%
- viability at 18 h, 2.16 ug/ml [21]: 101%
- Activity [22]: 1%
- viability at 24 h, 3300 ug/ml [23]: 79.5%
- viability at 24 h, 13.5 ug/ml [24]: 103%
- Stability [25]: Stable
- viability at 24 h, 211 ug/ml [26]: 98.2%
- Activity [27]: 23
- viability at 18 h, 3300 ug/ml [28]: 96.8%
- Activity [29]: 8
- Activity [30]: 23
- Activity [31]: 9
- K [32]: 51 M⁻¹ s⁻¹
- Activity [33]: 0%
- Activity [34]: 0%
